Laboratory results published in ChEMBL document CHEMBL2177085 (J Med Chem, 2012).
One block for each compound: values may come before it.

Legend:
[1] = Inhibition of angiogenesis in chick embryo model assessed as reduction in vessel growth at 26 nM incubated for 24 hrs; assay type: functional, Gallus gallus
Procedure, shortened: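 White leghorn eggs incubated at 37.5 °C, 62% humidity. At 70 h, albumen removed and shell windowed. From 75 h, 15 agarose pellets (from a 26 mM DMSO stock in 2% agarose; final concentration 26 nM) placed on the area vasculosa.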

[2] = molecular target: Protein kinase C epsilon type (Homo sapiens) (UniProt Q02156); assay: Inhibition of PKCepsilon assessed as enzyme residual activity at 10 uM relative to untreated control
Procedure, shortened: (§1)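 Residual kinase activity at 10 μM compound, determined by a commercial kinase profiling service (Millipore) across 15 kinases of different classes. Each compound tested in duplicate.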

MKN-45 [3] = assay: Cytotoxic activity against human MKN45 cells assessed as cell viability at 20 uM incubated for 5 days by MTT assay; assay type: functional; details: MKN-45, 120 h, read-out: Activity
Procedure, shortened: (§2)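 MTT viability: exponentially growing cells, 10 000 viable cells/well in RPMI plated overnight, then exposed to test compounds for 3 days (HT-29, Molm-14) or 5 days (Mkn-45) at 37 °C, 5% CO2. MTT added for 4 h, then SDS/HCl solubilization overnight and absorbance read at 562 nm. Viability is expressed relative to untreated cells (100%). Triplicate.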

MOLM-14 [4] = assay: Cytotoxic activity against human MOLM14 cells assessed as cell viability at 50 uM incubated for 3 days by MTT assay; assay type: functional; details: MOLM-14, 72 h, read-out: Activity; procedure, shortened: as §2
MKN-45 [5] = assay: Cytotoxic activity against human MKN45 cells assessed as cell viability at 50 uM incubated for 5 days by MTT assay; assay type: functional; details: MKN-45, 120 h, read-out: Activity; procedure, shortened: as §2
[6] = molecular target: Protein kinase C gamma type (Homo sapiens) (UniProt P05129); assay: Inhibition of PKCgamma assessed as enzyme residual activity at 10 uM relative to untreated control; procedure, shortened: as §1
HUVEC [7] = assay: Induction of apoptosis in human HUVEC assessed as accumulation at subG1 phase at 2.6 uM incubated for 4 days by flow cytometry (reference value: 15.4 +/- 1.5%); assay type: functional
MKN-45 [8] = assay: Induction of apoptosis in human MKN45 assessed as accumulation at subG1 phase at 5 uM incubated for 7 days by flow cytometry (reference value: 10.9 +/- 3.2%); assay type: functional
MOLM-14 [9] = assay: Cytotoxic activity against human MOLM14 cells assessed as cell viability at 0.5 uM incubated for 3 days by MTT assay; assay type: functional; details: MOLM-14, 72 h, read-out: Activity; procedure, shortened: as §2
MKN-45 [10] = assay: Cytotoxic activity against human MKN45 cells assessed as cell viability at 10 uM incubated for 5 days by MTT assay; assay type: functional; details: MKN-45, 120 h, read-out: Activity; procedure, shortened: as §2
[11] = molecular target: Cyclin-dependent kinase 2/cyclin A (Homo sapiens) (UniProt P24941+P20248+P78396); assay: Inhibition of CDK2/cyclinA assessed as enzyme residual activity at 10 uM relative to untreated control; assay type: protein-complex assay; procedure, shortened: as §1
[12] = molecular target: Protein kinase C iota type (Homo sapiens) (UniProt P41743); assay: Inhibition of PKCiota assessed as enzyme residual activity at 10 uM relative to untreated control; procedure, shortened: as §1
[13] = molecular target: Hepatocyte growth factor receptor (Homo sapiens) (UniProt P08581); assay: Inhibition of MET assessed as enzyme residual activity at 10 uM relative to untreated control; procedure, shortened: as §1
Chain of Hepatocyte growth factor receptor (Homo sapiens) (P08581 whole entry): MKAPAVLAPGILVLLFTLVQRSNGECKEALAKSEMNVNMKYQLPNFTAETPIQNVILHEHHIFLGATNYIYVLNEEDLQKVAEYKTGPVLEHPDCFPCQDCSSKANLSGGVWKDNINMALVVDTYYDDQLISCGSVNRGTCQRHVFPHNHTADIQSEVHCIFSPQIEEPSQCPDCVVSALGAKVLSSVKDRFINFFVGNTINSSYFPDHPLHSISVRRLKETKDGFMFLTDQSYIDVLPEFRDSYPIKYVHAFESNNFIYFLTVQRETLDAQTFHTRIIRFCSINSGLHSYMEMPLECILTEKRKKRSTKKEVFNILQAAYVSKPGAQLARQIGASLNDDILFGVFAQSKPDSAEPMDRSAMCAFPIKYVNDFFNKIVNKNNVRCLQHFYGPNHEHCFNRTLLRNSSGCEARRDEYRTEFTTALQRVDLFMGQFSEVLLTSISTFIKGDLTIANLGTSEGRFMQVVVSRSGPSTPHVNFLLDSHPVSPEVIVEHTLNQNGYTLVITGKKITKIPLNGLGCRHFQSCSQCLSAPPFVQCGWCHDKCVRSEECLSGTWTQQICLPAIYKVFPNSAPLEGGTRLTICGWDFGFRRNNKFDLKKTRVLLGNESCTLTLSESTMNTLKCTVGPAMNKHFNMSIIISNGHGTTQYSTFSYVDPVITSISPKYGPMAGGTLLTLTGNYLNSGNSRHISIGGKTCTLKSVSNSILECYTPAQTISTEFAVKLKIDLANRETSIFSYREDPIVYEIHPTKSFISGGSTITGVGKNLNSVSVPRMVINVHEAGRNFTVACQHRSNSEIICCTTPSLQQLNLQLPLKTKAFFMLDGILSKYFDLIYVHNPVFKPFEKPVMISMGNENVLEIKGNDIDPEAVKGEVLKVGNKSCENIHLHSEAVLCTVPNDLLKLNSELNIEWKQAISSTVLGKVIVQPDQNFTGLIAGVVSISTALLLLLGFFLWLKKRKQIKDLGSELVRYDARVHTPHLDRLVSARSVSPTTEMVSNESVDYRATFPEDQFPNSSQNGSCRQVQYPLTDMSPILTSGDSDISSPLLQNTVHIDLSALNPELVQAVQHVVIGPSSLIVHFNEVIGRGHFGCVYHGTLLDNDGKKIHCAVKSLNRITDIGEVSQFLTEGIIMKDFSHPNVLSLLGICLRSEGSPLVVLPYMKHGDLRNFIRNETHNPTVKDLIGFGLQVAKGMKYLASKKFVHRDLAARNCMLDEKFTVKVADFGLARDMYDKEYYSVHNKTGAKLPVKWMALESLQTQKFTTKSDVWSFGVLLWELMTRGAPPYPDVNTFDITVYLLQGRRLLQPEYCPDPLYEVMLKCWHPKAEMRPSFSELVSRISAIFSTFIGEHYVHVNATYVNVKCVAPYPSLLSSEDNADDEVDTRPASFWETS

[14] = molecular target: Vascular endothelial growth factor receptor 2 (Homo sapiens, UniProt P35968); assay: Inhibition of VEGFR2 assessed as enzyme residual activity at 10 uM relative to untreated control; procedure, shortened: as §1
[15] = molecular target: Cyclin-dependent kinase 1/cyclin B1 (Homo sapiens) (UniProt P06493+P14635); assay: Inhibition of CDK1/cyclinB assessed as enzyme residual activity at 10 uM relative to untreated control; assay type: protein-complex assay; procedure, shortened: as §1
[16] = molecular target: Epidermal growth factor receptor (Homo sapiens) (UniProt P00533); assay: Inhibition of EGFR assessed as enzyme residual activity at 10 uM relative to untreated control; procedure, shortened: as §1
Chain of Epidermal growth factor receptor (Homo sapiens) (P00533 whole entry): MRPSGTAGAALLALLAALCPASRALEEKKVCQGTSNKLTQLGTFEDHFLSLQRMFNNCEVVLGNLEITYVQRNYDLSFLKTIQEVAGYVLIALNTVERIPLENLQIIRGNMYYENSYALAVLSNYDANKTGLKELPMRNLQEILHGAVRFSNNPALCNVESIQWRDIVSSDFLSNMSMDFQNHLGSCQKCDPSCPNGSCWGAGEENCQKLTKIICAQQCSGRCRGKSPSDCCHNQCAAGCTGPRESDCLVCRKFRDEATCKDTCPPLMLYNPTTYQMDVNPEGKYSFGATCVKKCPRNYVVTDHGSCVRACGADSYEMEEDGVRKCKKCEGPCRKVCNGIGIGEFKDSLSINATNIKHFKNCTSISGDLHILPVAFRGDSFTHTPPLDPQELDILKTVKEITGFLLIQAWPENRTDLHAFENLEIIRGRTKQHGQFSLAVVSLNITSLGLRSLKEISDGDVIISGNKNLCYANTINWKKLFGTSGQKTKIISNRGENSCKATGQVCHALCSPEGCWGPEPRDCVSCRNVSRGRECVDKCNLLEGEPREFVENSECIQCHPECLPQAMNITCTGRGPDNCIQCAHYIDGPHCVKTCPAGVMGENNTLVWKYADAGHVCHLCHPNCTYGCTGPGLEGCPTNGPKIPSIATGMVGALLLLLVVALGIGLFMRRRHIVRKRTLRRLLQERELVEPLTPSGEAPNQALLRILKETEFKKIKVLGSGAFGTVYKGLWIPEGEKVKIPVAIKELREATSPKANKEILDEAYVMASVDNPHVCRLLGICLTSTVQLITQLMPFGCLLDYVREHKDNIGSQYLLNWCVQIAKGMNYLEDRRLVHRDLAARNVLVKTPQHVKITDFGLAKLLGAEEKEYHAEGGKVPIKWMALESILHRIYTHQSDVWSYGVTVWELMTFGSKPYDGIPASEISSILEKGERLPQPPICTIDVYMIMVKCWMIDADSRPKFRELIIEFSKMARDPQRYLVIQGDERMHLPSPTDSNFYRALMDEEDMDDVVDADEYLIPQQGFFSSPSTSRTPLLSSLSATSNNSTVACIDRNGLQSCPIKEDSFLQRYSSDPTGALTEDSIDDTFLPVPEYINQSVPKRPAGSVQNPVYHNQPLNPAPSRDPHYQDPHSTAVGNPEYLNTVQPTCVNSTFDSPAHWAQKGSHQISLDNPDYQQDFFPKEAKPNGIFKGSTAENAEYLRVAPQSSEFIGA

MKN-45 [17] = assay: Induction of apoptosis in human MKN45 assessed as accumulation at subG1 phase at 1 uM incubated for 7 days by flow cytometry (reference value: 10.9 +/- 3.2%); assay type: functional
MKN-45 [18] = assay: Induction of apoptosis in human MKN45 assessed as accumulation at subG1 phase at 15 uM incubated for 7 days by flow cytometry (reference value: 10.9 +/- 3.2%); assay type: functional
[19] = molecular target: T1, Glycogen synthase kinase-3 beta (Homo sapiens, UniProt P49841); assay: Inhibition of GSK3beta assessed as enzyme residual activity at 10 uM relative to untreated control; procedure, shortened: as §1
Target sequence in this assay (P49841 whole entry, looked up): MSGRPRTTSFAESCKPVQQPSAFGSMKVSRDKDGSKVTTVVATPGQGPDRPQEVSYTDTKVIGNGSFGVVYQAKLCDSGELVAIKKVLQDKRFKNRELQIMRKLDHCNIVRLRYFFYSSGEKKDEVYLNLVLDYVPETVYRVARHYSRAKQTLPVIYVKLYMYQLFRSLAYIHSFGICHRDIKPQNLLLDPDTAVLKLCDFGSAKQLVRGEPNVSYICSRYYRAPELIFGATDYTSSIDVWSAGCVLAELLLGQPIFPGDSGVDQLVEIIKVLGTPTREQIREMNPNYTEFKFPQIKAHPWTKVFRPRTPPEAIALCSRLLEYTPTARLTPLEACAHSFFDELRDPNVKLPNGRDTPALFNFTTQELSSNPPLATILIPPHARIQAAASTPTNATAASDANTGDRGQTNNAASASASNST

MKN-45 [20] = assay: Cytotoxic activity against human MKN45 cells assessed as cell viability at 1 uM incubated for 5 days by MTT assay; assay type: functional; details: MKN-45, 120 h, read-out: Activity; procedure, shortened: as §2
[21] = molecular target: T1, Glycogen synthase kinase-3 beta; assay: Inhibition of GSK3beta
Procedure, shortened: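 IC50 determined by a commercial kinase profiling service (Millipore IC50 Profiler); duplicate testing.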
Target sequence in this assay (P49841 whole entry): as the sequence (P49841 whole entry, looked up) above

[22] = molecular target: RAF proto-oncogene serine/threonine-protein kinase (Homo sapiens) (UniProt P04049); assay: Inhibition of c-RAF assessed as enzyme residual activity at 10 uM relative to untreated control; procedure, shortened: as §1
[23] = molecular target: Receptor-type tyrosine-protein kinase FLT3 (Homo sapiens) (UniProt P36888); assay: Inhibition of FLT3 assessed as enzyme residual activity at 10 uM relative to untreated control; procedure, shortened: as §1
MKN-45 [24] = assay: Cytotoxic activity against human MKN45 cells assessed as cell viability at 5 uM incubated for 5 days by MTT assay; assay type: functional; details: MKN-45, 120 h, read-out: Activity; procedure, shortened: as §2
MOLM-14 [25] = assay: Cytotoxic activity against human MOLM14 cells assessed as cell viability at 20 uM incubated for 3 days by MTT assay; assay type: functional; details: MOLM-14, 72 h, read-out: Activity; procedure, shortened: as §2
[26] = molecular target: Angiopoietin-1 receptor (Homo sapiens) (UniProt Q02763); assay: Inhibition of TIE2 assessed as enzyme residual activity at 10 uM relative to untreated control; procedure, shortened: as §1
MKN-45 [27] = assay: Induction of apoptosis in human MKN45 assessed as accumulation at subG1 phase at 10 uM incubated for 7 days by flow cytometry (reference value: 10.9 +/- 3.2%); assay type: functional
MKN-45 [28] = assay: Induction of apoptosis in human MKN45 assessed as accumulation at subG1 phase at 20 uM incubated for 7 days by flow cytometry (reference value: 10.9 +/- 3.2%); assay type: functional
HUVEC [29] = assay: Induction of apoptosis in human HUVEC assessed as accumulation at subG1 phase at 0.79 uM incubated for 4 days by flow cytometry (reference value: 15.4 +/- 1.5%); assay type: functional
[30] = molecular target: Platelet-derived growth factor receptor beta (Homo sapiens) (UniProt P09619); assay: Inhibition of PDGFRbeta assessed as enzyme residual activity at 10 uM relative to untreated control; procedure, shortened: as §1
Chain of Platelet-derived growth factor receptor beta (Homo sapiens) (P09619 whole entry): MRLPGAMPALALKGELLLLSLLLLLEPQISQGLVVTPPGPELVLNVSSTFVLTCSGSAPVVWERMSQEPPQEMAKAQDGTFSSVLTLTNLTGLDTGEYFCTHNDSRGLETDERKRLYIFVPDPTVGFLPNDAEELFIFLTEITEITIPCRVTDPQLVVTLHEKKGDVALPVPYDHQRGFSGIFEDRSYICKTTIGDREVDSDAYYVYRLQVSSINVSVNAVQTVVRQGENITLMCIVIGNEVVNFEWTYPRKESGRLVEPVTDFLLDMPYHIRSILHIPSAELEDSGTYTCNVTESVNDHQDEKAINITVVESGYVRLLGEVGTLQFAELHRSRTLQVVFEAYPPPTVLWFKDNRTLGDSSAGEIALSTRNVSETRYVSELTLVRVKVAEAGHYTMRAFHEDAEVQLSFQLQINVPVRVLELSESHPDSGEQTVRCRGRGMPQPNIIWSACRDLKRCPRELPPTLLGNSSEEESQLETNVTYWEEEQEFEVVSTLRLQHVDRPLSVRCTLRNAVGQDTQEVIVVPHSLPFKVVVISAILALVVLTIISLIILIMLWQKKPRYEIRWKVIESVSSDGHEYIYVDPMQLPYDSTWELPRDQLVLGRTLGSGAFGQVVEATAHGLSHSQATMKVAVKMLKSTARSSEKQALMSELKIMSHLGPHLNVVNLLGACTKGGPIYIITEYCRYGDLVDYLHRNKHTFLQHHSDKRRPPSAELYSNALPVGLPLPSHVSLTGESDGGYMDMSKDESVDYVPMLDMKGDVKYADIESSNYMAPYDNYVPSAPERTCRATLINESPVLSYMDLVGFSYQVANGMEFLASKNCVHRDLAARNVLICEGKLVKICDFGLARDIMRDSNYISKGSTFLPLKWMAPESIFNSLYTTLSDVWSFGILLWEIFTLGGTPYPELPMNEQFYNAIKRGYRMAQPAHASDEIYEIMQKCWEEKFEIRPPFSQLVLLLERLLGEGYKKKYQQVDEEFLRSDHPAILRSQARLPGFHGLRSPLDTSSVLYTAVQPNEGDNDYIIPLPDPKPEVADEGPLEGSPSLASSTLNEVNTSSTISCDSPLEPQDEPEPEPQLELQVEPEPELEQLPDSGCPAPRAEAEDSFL

[31] = molecular target: CDK6/cyclin D3 (Homo sapiens) (UniProt P30281+Q00534); assay: Inhibition of CDK6/cyclinD3 assessed as enzyme residual activity at 10 uM relative to untreated control; assay type: protein-complex assay; procedure, shortened: as §1
MKN-45 [32] = assay: Cytotoxic activity against human MKN45 cells assessed as cell viability at 0.5 uM incubated for 5 days by MTT assay; assay type: functional; details: MKN-45, 120 h, read-out: Activity; procedure, shortened: as §2
MOLM-14 [33] = assay: Cytotoxic activity against human MOLM14 cells assessed as cell viability at 1 uM incubated for 3 days by MTT assay; assay type: functional; details: MOLM-14, 72 h, read-out: Activity; procedure, shortened: as §2
MOLM-14 [34] = assay: Cytotoxic activity against human MOLM14 cells assessed as cell viability at 10 uM incubated for 3 days by MTT assay; assay type: functional; details: MOLM-14, 72 h, read-out: Activity; procedure, shortened: as §2
[35] = molecular target: Protein kinase C alpha type (Homo sapiens) (UniProt P17252); assay: Inhibition of PKCalpha assessed as enzyme residual activity at 10 uM relative to untreated control; procedure, shortened: as §1
[36] = molecular target: T2, Receptor-type tyrosine-protein kinase FLT3 (Homo sapiens, UniProt P36888); assay: Inhibition of FLT3
T2 sequence (P36888 whole entry): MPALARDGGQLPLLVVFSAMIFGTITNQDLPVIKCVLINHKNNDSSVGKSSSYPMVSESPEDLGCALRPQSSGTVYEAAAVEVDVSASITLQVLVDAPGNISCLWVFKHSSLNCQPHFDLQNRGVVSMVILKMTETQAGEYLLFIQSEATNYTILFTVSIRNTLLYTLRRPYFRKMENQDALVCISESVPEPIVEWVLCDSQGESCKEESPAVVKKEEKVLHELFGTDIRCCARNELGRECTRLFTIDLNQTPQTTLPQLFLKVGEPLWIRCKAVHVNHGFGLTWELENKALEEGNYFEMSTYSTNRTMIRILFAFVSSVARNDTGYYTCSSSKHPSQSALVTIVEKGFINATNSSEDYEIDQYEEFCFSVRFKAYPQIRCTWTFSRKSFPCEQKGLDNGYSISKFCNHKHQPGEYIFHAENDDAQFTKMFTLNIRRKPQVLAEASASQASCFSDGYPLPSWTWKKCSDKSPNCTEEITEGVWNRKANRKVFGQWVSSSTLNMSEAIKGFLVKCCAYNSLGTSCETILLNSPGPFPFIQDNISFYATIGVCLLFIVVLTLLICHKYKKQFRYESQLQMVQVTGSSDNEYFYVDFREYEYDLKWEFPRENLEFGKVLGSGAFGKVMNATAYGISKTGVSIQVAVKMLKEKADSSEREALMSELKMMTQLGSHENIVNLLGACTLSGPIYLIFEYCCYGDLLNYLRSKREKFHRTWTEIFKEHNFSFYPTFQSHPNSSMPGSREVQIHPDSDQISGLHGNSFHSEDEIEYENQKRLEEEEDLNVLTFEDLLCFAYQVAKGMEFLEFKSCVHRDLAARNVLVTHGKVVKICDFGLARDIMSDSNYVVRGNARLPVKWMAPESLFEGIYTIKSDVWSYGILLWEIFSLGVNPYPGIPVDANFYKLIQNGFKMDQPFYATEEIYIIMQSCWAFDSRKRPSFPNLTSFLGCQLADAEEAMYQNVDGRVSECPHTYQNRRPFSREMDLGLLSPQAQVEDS
Procedure, shortened: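 Run as an outsourced kinase profiling service (Millipore IC50 Profiler), with the protocol referred to the provider. Gives IC50 values and residual activity at 10 μM test compound. Compounds tested in duplicate.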

HT-29 = assay: Cytotoxic activity against human HT-29 cells assessed as cell viability at 52 uM incubated for 3 days by MTT assay; assay type: functional; details: HT-29, 72 h, read-out: Activity; procedure, shortened: as §2

Compound: COc1ccccc1C1=C(c2c[nH]c3ncccc23)C(=O)NC1=O
inhibition (INH) [1]: 30%

Activity [2]: 77%
Activity [6]: 93%
Activity [11]: 94%
Activity [12]: 69%
Activity [13]: 109%
Activity [14]: 0%
Activity [15]: 92%
Activity [16]: 97%
Activity [19]: 50%
IC50 [21]: ≥ 10 µM
Activity [22]: 111%
Activity [23]: 2%
Activity [26]: 77%
Activity [30]: 84%
Activity [31]: 99%
Activity [35]: 89%
Compound: COc1cc(C2=C(c3c[nH]c4ncccc34)C(=O)NC2=O)cc(OC)c1OC
viability at 20 µM (MKN-45 [3]): 57.1%
viability at 50 µM (MOLM-14 [4]): 1.77%
viability at 50 µM (MKN-45 [5]): 44.7%
Activity (HUVEC [7]): 49.2%
Activity (MKN-45 [8]): 16.3%
viability at 0.5 µM (MOLM-14 [9]): 65.9%
viability at 10 µM (MKN-45 [10]): 58.7%
Activity (MKN-45 [17]): 9.3%
Activity (MKN-45 [18]): 50.7%
viability at 1 µM (MKN-45 [20]): 110%
viability at 5 µM (MKN-45 [24]): 86.8%
viability at 20 µM (MOLM-14 [25]): 3.56%
Activity (MKN-45 [27]): 37.8%
Activity (MKN-45 [28]): 65.9%
Activity (HUVEC [29]): 26.7%
inhibition (INH) [1]: 61%
viability at 0.5 µM (MKN-45 [32]): 113%
viability at 1 µM (MOLM-14 [33]): 38.9%
viability at 10 µM (MOLM-14 [34]): 4.41%

Compound: COc1cc(C2=C(c3c[nH]c4cccnc34)C(=O)NC2=O)cc(OC)c1OC
Activity (HUVEC [7]): 16.3%
IC50 [36]: ≥ 1500 nM
viability at 52 µM (HT-29): 65.8%
Activity (HUVEC [29]): 14.2%
inhibition (INH) [1]: 10%
